An excerpt weighted towards active compounds, which were near 3.8% of everything screened.
KCNQ1 block: blocks the human KCNQ1 potassium channel | CHO-K1 KCNQ1, FluxOR thallium flux fluorescence; active compounds read high | B-score at 10 µM | P51787 | 310,000 tested, 1.3% active;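 active = compounds whose thallium flux B-score, printed positive for inhibition, exceeds three library SD while starting fluorescence stays within three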;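 note: channel opened by potassium depolarization with thallium stimulus after 20 min compound exposure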
KCNQ1 pot: potentiators or activators of human KCNQ1 potassium channel | P51787 | CHO-K1 KCNQ1, thallium flux FluxOR fluorescence; active compounds read high | B-score at 10 µM | 310,000 tested, 0.35% active;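 active = fluorescence ratio B-score, a plate-corrected score, at least three library SD, with initial intensity B-score within 5 SD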
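Doses: Single concentration per compound, DMSO matched to controls | Test system: KCNQ1-transfected CHO-K1 cells | Timing: 90 min dye loading and 20 min compound exposure, both at room temperature | Measured by: Kinetic FluxOR thallium fluorescence, 10-s 1-Hz baseline, 110-s post-stimulus read | Medium: Assay buffer with matched DMSO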
KCNK3 block: human KCNK3 channel inhibition, primary screen | AID 602410 | B-score at 10 µM | CHO-KCNK3 thallium flux, FluxOR fluorescence; active compounds read low | 340,000 tested, 0.84% active;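 active = B-score under library mean minus 4 SD, starting fluorescence ratio at most library mean plus 5 SD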;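 note: more negative B-score means stronger inhibition of thallium flux through KCNK3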
KCNK9 inh: blocks the human KCNK9 two-pore domain potassium channel; Q9NPC2; AID 488922; 310,000 tested, 1.2% active; HEK293 KCNK9, FluxOR thallium flux fluorescence; active compounds read low; B-score at 10 µM;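 active = ratio B-score over 3 SD below the library mean, with starting fluorescence within 5 SD of its mean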;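 note: negative B-score means less thallium flux so channel inhibition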
Kir21 inh: Kir2.1 (mouse) channel inhibition. P35561. HEK293-Kir2.1, FluxOR thallium flux fluorescence; active compounds read low. B-score at 10 µM. 310,000 tested, 0.85% active;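 active = fluorescence ratio B-score at or below minus 3 SD of library scores, with starting-brightness B-score within 2 SD, cut at about -4.2 in these data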;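 note: channel flux triggered by added potassium and thallium sulfate stimulus; B-score of peak minus minimum fluorescence over baseline after thallium stimulus; more negative B-score means stronger Kir2.1 block with less thallium influx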
Target sequence (P35561 whole entry, looked up): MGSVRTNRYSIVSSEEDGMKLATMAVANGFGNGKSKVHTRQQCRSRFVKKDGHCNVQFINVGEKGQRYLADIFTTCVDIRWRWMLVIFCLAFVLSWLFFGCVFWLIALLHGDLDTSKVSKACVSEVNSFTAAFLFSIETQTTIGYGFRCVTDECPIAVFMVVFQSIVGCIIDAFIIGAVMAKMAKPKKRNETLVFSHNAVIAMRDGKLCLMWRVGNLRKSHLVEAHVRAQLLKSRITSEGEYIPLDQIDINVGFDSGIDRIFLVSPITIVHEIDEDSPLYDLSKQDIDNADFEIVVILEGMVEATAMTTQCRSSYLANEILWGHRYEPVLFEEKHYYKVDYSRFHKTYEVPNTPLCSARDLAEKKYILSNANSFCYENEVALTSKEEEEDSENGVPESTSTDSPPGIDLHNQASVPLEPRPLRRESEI
hERG protect: hERG (human) protection from proarrhythmic block. Q12809. CHO-hERG, FluxOR thallium flux, dofetilide IC70 present. activation (rescue from dofetilide block), less the hit threshold, % at 10 µM. 310,000 tested, 0.51% active. AID 1511;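 active = activation above the mean of controls blocked by dofetilide plus 5 SD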;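 note: thallium influx through hERG after potassium depolarization seen as dye fluorescence rise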
An asterisk follows results filed as active; i = inactive; . = no result shown.

SMILES	KCNQ1 block	KCNQ1 pot	KCNK3 block	KCNK9 inh	Kir21 inh	hERG protect
Cc1ccc(-c2cc(C(=O)N/N=C/C(Br)=C/c3ccccc3)n[nH]2)o1	i	i	i	-7.05*	-2.55	-11.8
CCNC(=S)N=Nc1c(O)n(Cc2ccc(Cl)cc2)c2ccccc12	i	18*	i	i	0.27	0.8
N#C/C(=C\c1ccc(N2CCOCC2)o1)C(=O)NCC1CCCO1 (configuration not stated)	9*	i	i	i	-4.4	-17.2
CCOC(=O)c1c(C)[nH]c(C(=O)Cn2nnc(-c3ccc(Cl)cc3)n2)c1C	i	i	i	i	-0.11	-4.9
COC(=O)CNC(c1ccccc1)c1cc(Br)ccc1N (configuration not stated)	i	i	i	i	-0.55	-3.1
C=CCN1C(=O)CSc2ccc(C(=O)NCc3cccs3)cc21	i	i	i	i	0.04	46.5*
Fc1cccc2sc(Nc3nc4ccccc4s3)nc12	i	i	i	i	-0.1	13.1*
Cc1ccc2[nH]c(CNC(=O)C3CCCCC3)cc2c1	i	i	i	i	1.35	-3.9
CCOC(=O)C(Cc1ccccc1)NC(=O)CCCC(=O)c1ccccc1 (configuration not stated)	8*	i	i	i	0	-16.3
c1ccc(CC2CCN(Cc3ccccn3)CC2)cc1	i	i	i	i	0.92	-8.0
CCOC(=O)c1ccc(Oc2ccc(C(F)(F)F)cn2)cc1	i	i	i	i	2.33	-4.5
CC(=O)N1CCCc2ccc(NS(=O)(=O)c3ccc(C)c(C)c3)cc21	i	i	i	i	-1.68	-10.8
O=C(NN=C1CCCC1)c1[nH]c2ccc(Cl)cc2c1-c1ccccc1	6*	i	i	i	-1.81	-10.3
COC(=O)c1c(-c2ccccc2)noc1C	i	i	i	i	1.32	5.8*
Cc1cc(C)cc(NC(=O)NCC2CCN(Cc3cc(C)ccc3C)CC2)c1	i	i	i	i	-0.26	-9.1
Cc1nc(C)c(-c2ccc(SCc3ccccc3C)nn2)s1	i	i	i	-7.89*	-1.44	-5.7
Cc1ccc(C(=O)Nc2nc(-c3ccccc3)c(-c3ccccc3)o2)cc1	i	40*	i	i	-0.28	-1.5
CC(C)C(C)NC(=O)CSc1nc2scc(-c3ccco3)c2c(=O)n1-c1ccccc1 (configuration not stated)	i	i	i	-6.81*	-0.26	-4.3
COCCNCCCOc1ccc(C(C)(C)c2ccccc2)cc1	i	i	i	i	-3.23	-5.9
COc1cc(/C=N/n2c(C3CCCCC3)n[nH]c2=S)ccc1O	i	i	i	i	-0.8	-13.5
CN1CCN(/N=C/c2ccc(OCc3ccccc3)cc2)CC1	i	i	i	i	0.13	-11.2
O=C(O)c1ccc(NC(=O)c2ccccc2NC(=O)c2cccc(Br)c2)cc1	i	i	i	i	-0.08	-6.7
CCOc1ccccc1NC(=O)c1cccc(S(=O)(=O)N(Cc2ccccc2)c2ccccc2OC)c1	i	i	i	-6.86*	0.85	-8.1
O=C(Nc1ccccn1)c1cc(-c2cccnc2)nc2ccc(Br)cc12	i	i	i	-6.93*	-0.4	-13.2
COc1cc(/C=C2/C(=O)ON=C2c2ccccc2)ccc1O	i	i	i	i	-4.81*	-20.7
SMILES	KCNQ1 block	KCNQ1 pot	KCNK3 block	KCNK9 inh	Kir21 inh	hERG protect
Cc1ccc(S(=O)(=O)N2CCOCC2)cc1NC(=O)CNC(C)c1ccccc1 (configuration not stated)	.	.	i	.	.	.
O=C(N/N=C/c1ccc(OC(=O)c2ccccc2)c([N+](=O)[O-])c1)c1ccc(O)cc1	i	i	i	i	-0.09	-9.3
Cc1ccc(-n2ncc3c2CC(C)(C)CC3NC(=O)CCc2ccc(=O)[nH]n2)cc1 (configuration not stated)	i	i	i	i	0.31	-6.5
CC(C)C[C@H]1CN=C(Nc2ccccc2)N1CCCC1CCCC1	i	i	i	i	-4.62*	-18.2
CC1(C)CC(=O)C(C=Nc2ccc(NC3=C(C#N)C(=O)CC(C)(C)C3)cc2)=C(O)C1	i	i	i	i	-0.96	-6.2
O=C(/C=C/c1cccs1)NNC(=O)c1ccccc1	.	.	i	.	.	.
Cc1ccc(NC(=O)CN(C)C(=O)COc2ccccc2-c2ccccc2)cc1	.	.	i	.	.	.
C=CCn1c(SCc2csc(-c3ccc(C)cc3)n2)nnc1-c1ccccc1OC	6*	i	i	i	-7.7*	-19.6
C/C(=C\C(=O)c1ccccc1)NNC(=O)c1ccc(Cl)cc1	i	i	i	i	0.15	6.5*
CCNC(=O)NC(=O)COC(=O)C1CSC2(C)CCC(=O)N12 (configuration not stated)	i	i	i	i	-2.38	-6.6
Cc1ccc(NC(=O)CSc2nnc(Cc3csc(C)n3)o2)c(C)c1	i	i	i	i	0.11	-9.7
CCOC(=O)c1sc(N(Cc2ccccc2)C(=O)COC(=O)c2ccccc2O)nc1C	i	i	i	-6.74*	-0.35	-12.9
CCCCC(Nc1ncnc2ccccc12)C(=O)O (configuration not stated)	i	16*	i	i	1.96	-10.2
O=S(=O)(c1ccc(Br)cc1)N1CCCc2ccccc21	i	i	i	i	-4.86*	-3.8
CC1=NN(c2ccccc2)C(=O)/C1=C/c1ccc(Cl)cc1	8*	i	i	i	-0.05	-5.9
CCN1/C(=C/C=C/C=C/c2sc3ccccc3[n+]2CC)Sc2ccccc21	17*	i	.	i	-3.91	-41.8
Cc1noc(C)c1COc1cccc(C(=O)Nc2ccc3c(c2)OCO3)c1	i	i	i	i	0	-7.6
CCc1ccccc1NS(=O)(=O)c1cccc2nsnc12	i	i	i	i	-5.41*	-1.3
CCOC(=O)c1cc(C#N)c(SCc2cccc3ccccc23)nc1C	i	i	i	i	0.57	-6.6
CCOc1ccc(-n2c(SCC(=O)Nc3nccs3)nnc2-c2ccoc2C)cc1	i	i	i	i	-0.03	-6.0

Screening data (PubChem)
